According to ChEMBL document CHEMBL1142124, “Antimicrobial prenylated anthracene derivatives from the leaves of Harungana madagascariensis” (2007):
Calls of active or inactive are those of the source. The rule behind the calls is not given here.

Tests used:
[Chlorella] fusca [1] = Antimicrobial activity against Chlorella fusca at 1 ug/uL by agar diffusion assay; format: functional, organism-based; conditions: Scenedesmus fuscus
How it was run: (§1)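 Filter-disk agar diffusion. 50 µL of test solution is applied to a sterile 9 mm disk, and the disk is air-dried. Disks sit on an agar medium suited to each organism, and the plate is sprayed with a suspension of that organism. Incubation is at 28 °C overnight. The radius of the inhibition zone is read in mm.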

Priestia megaterium [2] = assay: Antibacterial activity against Bacillus megaterium at 1 ug/uL by agar diffusion assay; format: functional; how it was run: as §1
[Chlorella] fusca [3] = Antimicrobial activity against Chlorella fusca at 5 ug/uL by agar diffusion assay; format: functional; conditions: for Activity: Scenedesmus fuscus; how it was run: as §1
Microbotryum violaceum [4] = assay: Antimicrobial activity against Micobotryum violaceum at 5 ug/uL by agar diffusion assay; format: functional; how it was run: as §1
Priestia megaterium [5] = assay: Antibacterial activity against Bacillus megaterium at 5 ug/uL by agar diffusion assay; format: functional; how it was run: as §1
Microbotryum violaceum [6] = assay: Antimicrobial activity against Micobotryum violaceum at 1 ug/uL by agar diffusion assay; format: functional, organism-based; how it was run: as §1

Row | SMILES | Activity ([Chlorella] fusca [1]) | Activity (Priestia megaterium [2]) | Activity ([Chlorella] fusca [3]) | Activity (Microbotryum violaceum [4]) | Activity (Priestia megaterium [5]) | Activity (Microbotryum violaceum [6]) | inhibition zone (IZ) (Priestia megaterium [2]) [mm] | inhibition zone (IZ) (Priestia megaterium [5]) [mm] | inhibition zone (IZ) ([Chlorella] fusca [3]) [mm] | inhibition zone (IZ) (Microbotryum violaceum [4]) [mm]
1 | CC(C)=CCc1c(C)c(CC=C(C)C)c2c(c1O)C(=O)c1c(O)cc(O)c(CC=C(C)C)c1C2 | inactive | inactive | inactive | inactive | inactive | inactive |  |  |  | 
2 | CC(C)=CCc1c(C)c2c3c(c1O)C(=O)c1c(O)cc4c(c1[C@]31O[C@H](C2)C(C)(C)O1)C=CC(C)(C)O4 | inactive | inactive | inactive | inactive | inactive | inactive |  |  |  | 
3 | COC1c2c(CC=C(C)C)c(C)cc(O)c2C(=O)c2c(O)cc3c(c21)CC(C(C)(C)O)O3 (stereo not given) [KENGANTHRANOL C] | inactive |  | inactive | inactive |  | inactive | 6 | 10 |  | 
4 | O=c1c2cc(O)ccc2oc2cccc(O)c12 | inactive |  |  |  |  | inactive | 9 | 12 | 10 | 12
5 | CC(C)=CCc1c(C)cc(O)c2c(O)c3c(cc12)[C@]1(CC=C(C)C)C[C@H](O)C(C)(C)[C@@H](C3=O)C1=O [HARUNMADAGASCARIN D] | inactive | inactive | inactive | inactive |  | inactive |  | 10 |  | 
